Reference: the EternaBench riboswitch data

System: MS2 coat protein
Experiment: apparent Kd, MS2 coat protein; higher = weaker binding; RNA-MaP array; FMN 200 µM where present
Summary of the method: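 The apparent Kd comes from binding curves fitted cluster by cluster, filtered, and summarised as a median. Those curves followed SNAP-549-labelled MS2 coat protein from 0.7 or 1.5 nM, doubling to 3 µM, on Illumina sequencing-chip clusters where stalled E. coli RNA polymerase had transcribed the designs, without and then with constant ligand. The buffer was 100 mM Tris-HCl pH 7.5, 80 mM KCl, 4 mM MgCl2, BSA, DTT, yeast tRNA and Tween-20, and green signal was normalised to red-channel RNA signal and control-cluster median Fmax.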

[1] = designed as: OFF switch for flavin mononucleotide, no ligand
[2] = ligand present: flavin mononucleotide, designed as: OFF switch for flavin mononucleotide
[3] = designed as: ON switch for flavin mononucleotide, no ligand
[4] = ligand present: flavin mononucleotide, designed as: ON switch for flavin mononucleotide

Row | Sequence | apparent Kd [1] | apparent Kd [2] | apparent Kd [3] | apparent Kd [4]
1 | UUAUUAUAUGUAGGAUAUGCAUAUUAUUAUUGUGCAGAAGGACAUGAGGAUCACCCAUGUAUAUUAUUAUUAUAUAUUAUAUAU | 30.9 nM | 49.7 nM | – | –
2 | GGAUAGGGCAGAGGAUAUACGUGCUAGAGAUACUAGCAAAAUUUCCUCACAUGAGGAUCACCCAUGUAGAAGGCUGUCCUAUCG | 14.1 nM | 464 nM | – | –
3 | AGUCGGAGCAGAGGAUAUACAUGAGGAUCACCCAUGUAAUAAAGUGAAGCCUGGAAACAGGCAAUGUAGAAGGCUGCUCCGACA | 28.1 nM | 232 nM | – | –
4 | AUUAUAUUAGGAUAUUCGCUGUGGUACAUGAGGAUCACCCAUGUAUCUGCUUGUAUCAACGAAGAAGGAAUGUGUA | 15.5 nM | 16.8 nM | – | –
5 | GGAUCGAGUGUGAGGAUAUGCUGGUCCUUGGAUCAGCAGAAGGCACAUGAGGAUCACCCAUGUGAAGACGAUCC | 23.6 nM | 187 nM | – | –
6 | AGUUUUUAUGUCAGGAUAUCAGUAGGUCUCCCGGAUGAGAAGGGACAUGAGGAUCACCCAUGUAACCAAAGAGC | 15.6 nM | 18.5 nM | – | –
7 | CCCUAAUAUCGAGGAUAUGUCUAGACACAUGAGGAUCACCCAUGUAUGUGUAUAGAAGGCGAUAUUAACAGCAUGUUACAUCCC | – | – | 46.2 nM | 21.7 nM
8 | AACAGCUCGUCAGGAUAUAUUAUAUUUAUAUGGCUGAAUGUACAUGAGGAUCACCCAUGUAGUUUGUAGAAGGGACGAGCUGAA | 11.6 nM | 18.9 nM | – | –
9 | GGAUGACAAAGUCAUCCCUGACGGACAUGAGGAUCACCCAUGUAGGAUAUGCUACUCAAAGAGUAGCAGAAGGACAUGUGUCUU | 35.5 nM | 206 nM | – | –
10 | UCCAAAUCGUAGAAGGGUGACAUGAGGAUCACCCAUGUGCAGCAGCCGUGAAUGGCCAUGCUGCCACAGGAUAUACGAUGGAGU | – | – | 49 nM | 43 nM
11 | UGAAAUCAUGUAGGAUAUGCAUGGCGAAGCUACGCAGAAGGACAUGAGGAUCACCCAUGUUAUAGCUACCCAGUUUGGUGGCAA | 49.8 nM | 151 nM | – | –
12 | AUCCGGCGUGUAGGAUAUGGAAAAGAUUAGAAACCAGAAGGACAUGAGGAUCACCCAUGUACAUGUAAACAGUCAUCACCGGAA | 12.2 nM | 35.1 nM | – | –
13 | GCGCUUAUACAGAAGGCCAGAGACAUGAGGAUCACCCAUGUUAGAUUGUGGAGGAUAUGUGUUUUAUUACAGAUAGUUGAGCGC | – | – | 20.5 nM | 6.53 nM
14 | GAGCUAUGAGGAUAUGCAUAUAUGCGGUUUCGUGUGGUACUACAUGAGGAUCACCCAUGUAGAAGGCGUGGCUG | 17.2 nM | 17 nM | – | –
15 | AGCUAGUCAGGAUAUGCGAACAUGUCAAAAGACGUGAAGGGACAUGAGGAUCACCCAUGUAGAAGGGACUAGCA | 31.8 nM | 35.9 nM | – | –
16 | UGUUACUAGUAAGGAUAUACUUGCGACUAGCUUGUAGAAGGUACAGUCUUUUGUAUAACAUGUUUACAUGAGGAUCACCCAUGU | – | – | 9.05 nM | 8.38 nM
17 | UCAUGAAGGAUAGGAUAUGGACAUGAGGAUCACCCAUGUACAUGGGAAUGAAUACUGAAUUUGUACUAGAAGGGUUACAUAAAU | 56.4 nM | 37 nM | – | –
18 | AACAGUACAGGAUAUACAUGAGGAUCACCCAUGUGAGCUUUAAGUGCCGUAGCACAAAGUAGAAGGGUACUGGA | 24.4 nM | 91.8 nM | – | –
19 | AAAGACAGACAUGAGGAUCACCCAUGUUAUGAAGAUACUGGGAGAAGGGCGAUUGCAAAGCAAUCGCAGGAUAUUCGUAUUGUC | – | – | 92.2 nM | 15.6 nM
20 | CAUGUCCUCACAGGAUAUGCACCACUUUGUGGUGCAGAAGGGUGAAUACAUGAGGAUCACCCAUGUGGACAUGAUAUAUUUAAU | – | – | 1140 nM | 72.2 nM
21 | AUUUAGUGCGAGAAGGCGUGGUCACAUGAGGAUCACCCAUGUCAGUACACGAGGAUAUCGAUUCGCUGUGUAAACACAAGCGAC | – | – | 80.7 nM | 6.67 nM
22 | GGGUGAUCCUUAGGAUAUCCCGCGCCAAAGUGCGUUUAUACUACAUGAGGAUCACCCAUGUAACGGGAGAAGGGAGGAAGCCCG | – | – | 11 nM | 4.31 nM
23 | GCCAUCGUAUGAGGAUAUGGCACCGAAACGGUGCCAGAAGGCAUGUCUAUAGACAUGAGGAUCACCCAUGUGUUAUCGAUGGCA | – | – | 146 nM | 14.8 nM
24 | UUUUAACAUGAGGAUCACCCAUGUGAGGAUAUCGAAAUUUAUAUUAAUAUUAUUUUUUCGAGAAGGCACAUUUU | 124 nM | 155 nM | – | –
25 | GAGCGGGAAACAUGAGGAUCACCCAUGUGAUGUAUCCUCACGUAGGAUAUGCACACGAGAAGUGUGCAGAAGGGCGACCCGGUC | 1100 nM | 1260 nM | – | –
26 | CGCAUUCCGUAGAAGGGUGACAUGAGGAUCACCCAUGUGCGAGCCGAGGGAGUCAGCGGCUCGCCACAGGAUAUACGGAGCACG | – | – | 87.3 nM | 84.8 nM
27 | UGUUCUAUGUAGAAGGCCCAUAUCUGUUUUUAGGGAGGAUAUACAUGAGGAUCACCCAUGUGUAGAGCUGGUGGACUGGUCAGC | 13.7 nM | 40.1 nM | – | –
28 | ACAUGAGGAUCACCCAUGUGGACAUAGGAUAUUGGUGGUCAGGCGUGUUAUACAGGAUAGGUCUGCGAGAAGGGUGUGCGUUGC | – | – | 84.9 nM | 75 nM

Row | Sequence | apparent Kd [1] | apparent Kd [2] | apparent Kd [3] | apparent Kd [4]
29 | GUCAGCUCGUGAGGAUAUACAACACUGCUUCGGCAGUGUAUUAAGAUCACAUGAGGAUCACCCAUGUAGAAGGCACGAUCUGAU | 13.6 nM | 220 nM | – | –
30 | UUGAGGUGCAAGAAGGAUCACAUGAGGAUCACCCAUGUGAUAUAAAGUCUCGAGAUUUUAUAUCGAUAGGAUAUUGCACCGAAC | – | – | 19.9 nM | 13.8 nM
31 | CGCAAUAUACAGAAGGAGUUAUUGAGAGGUUUACUAGGAUAUGUUCACAUGAGGAUCACCCAUGUCAUAUGGUUUUUUAUUGCG | 13.6 nM | 11.4 nM | – | –
32 | CCUGUGUGAGGAUAUGUACUGCUCCUGUCCAACAGUGUAGAGCAGAAGGCACAUGAGGAUCACCCAUGUGAAAA | 26.2 nM | 23.1 nM | – | –
33 | UCCGUGGCAUCUCGCGCAUGUCUACAUGAGGAUCACCCAUGUCAGGAUAUACGGAUUGUCGUUCUGUAGAAGGGACAAGGGCUG | 131 nM | 108 nM | – | –
34 | GUUAGACAUGAGGAUCACCCAUGUGAGGAUAUGAUGCGAUCGUGAUGAAAUGAUCGCAUCAGAAGGCACAUAUG | 153 nM | 423 nM | – | –
35 | AAGGAAACCACAGGAUAUGGCUAGCAUAGCUAGCCAGAAGGGUGGUCGAAACCAUGUAAAUACAUGAGGAUCACCCAUGUGUCC | – | – | 189 nM | 271 nM
36 | GAUUGACGACAAUUACAUGAGGAUCACCCAUGUUGUAGGAUGCAGGAUAUGUGGUAUAUUAUUUAACAGAAGGGCAAUAAUUUU | – | – | 25.8 nM | 29.3 nM
37 | AUACGGAGGGAGAAGGGCUAGGAGGUCCAGCUUAUGUGUGUUGCAACAUGAGGAUCACCCAUGUAGCAGGAUAUCCCUUGUACA | 42.9 nM | 231 nM | – | –
38 | GUAGCAUACCAAGGAUAUUCAUAUAAUAAGUAAACAUGAGGAUCACCCAUGUAGUGAGAGCCUUGGGAGAAGGUGGAAUGCUAC | – | – | 16.6 nM | 18.3 nM
39 | GAGCUAUGAGGAUAUGCAUAUAUGCGGUUUCGUGUGGUACUACAUGAGGAUCACCCAUGUAGAAGGCGUGGCAG | 16 nM | 17.5 nM | – | –
40 | UUAUUACGAGGAUAUCGUUUUUAUCACAUGAGGAUCACCCAUGUUGUUUAUGUUUCGUUUCGAGAAGGCGUUUGUU | 27.6 nM | 19.9 nM | – | –
41 | GUGUAGUGAGGAUAUACAUGAGGAUCACCCAUGUGAAUAAGAUAGAAUAAGAUAAAGUGUAGAAGGCAUAGUGU | 40.2 nM | 31.5 nM | – | –
42 | GUAGAGUAGUGAGGAUAUACGAGUACGAUAGUACGGCGAUCCAAUAAUACAUGAGGAUCACCCAUGUAGAAGGCACUUCUCUAC | 8.53 nM | 98.7 nM | – | –
43 | UGUCGGAGCAGAGGAUAUACAUGAGGAUCACCCAUGUAAGAAAGUGAAGCCUGGAAACAGGCAAUGUAGAAGGCUGCUCCGACA | 12.4 nM | 86.3 nM | – | –
44 | CAAGGCGGUGAAGGAUAUACACGGGCGUUGCCAAACAUGAGGAUCACCCAUGUAGAAGGUCACCCUGAGAAGGCUUUAUGCCUA | 411 nM | 42.2 nM | – | –
45 | CCAGAUAUGUGAGGAUAUAGAGUGGAAUACACUCUAGAAGGUAUGUGAAAACAUGAGGAUCACCCAUGUGAUUGAUUAUCUGGA | – | – | 28.2 nM | 27.3 nM
46 | UAAUCUGGUCAGGAUAUCGGUGCACAGUGCACAGGAGAAGGGACCACAUGAGGAUCACCCAUGUAGGCUCUCCU | 17.8 nM | 24.4 nM | – | –
47 | UAUAAUCGAGGAUAUACAUGAGGAUCACCCAUGUGUUGCCGCGUGAUGUGUUUGUCAGGUAGAAGGCGAUUAUA | 200 nM | 43.8 nM | – | –
48 | AGCUGUGGCCGAGGAUAUCUGUUCCAUAUAACCGAAAUAUAAUCGGACAUGAGGAUCACCCAUGUAGAGAAGGCGGUCUCAGCA | 22.7 nM | 24.8 nM | – | –
49 | GCAAUAGCAUGAGGAUAUGUUGGAGUUUAGACAGCAGAAGGCAUGUCAUAAGACAUGAGGAUCACCCAUGUAAUUACAAUAGCA | – | – | 32.7 nM | 12.1 nM
50 | CGUGUACGAGGAUAUAGAUUGGAUGACAUGAGGAUCACCCAUGUGAUCGAUCUAUUUGGUUUAGAAGGUGUACAUG | 13.4 nM | 14.2 nM | – | –
51 | CCAUGGCAUGUAGGAUAUGUCUGACAAAGUCAGACAGAAGGACAUGAGGAUCACCCAUGUAAACCGAAAGGAACAUAGCCAUGG | 6.54 nM | 7.3 nM | – | –
52 | AAAAAGGGAGGAUAUACAUGAGGAUCACCCAUGUAAAAAAAAACAAAAAAAAAAAAAAGUAGAAGGCCCAAAAA | 54.8 nM | 47.8 nM | – | –
53 | GUCAUGUGAGGAUAUGUAGCCACGAAAUCUUGUAGAGGCAGACAGAAGGCACAUGAGGAUCACCCAUGUGUUUU | 31.6 nM | 258 nM | – | –
54 | CGAAAAUUUCAGAAGGACCAAUUCCACAUGAGGAUCACCCAUGUCGAUGGUAGGAUAUGGAGUUGUGGACAGGGUGGAUGUUCC | – | – | 122 nM | 12.6 nM
55 | CGUUGUUGCGCAGGAUAUGCAUUGGAUUACAAUGCAGAAGGGCGAUUACAUGAGGAUCACCCAUGUGUCGACAAUAAGGAAGAG | – | – | 35.9 nM | 34 nM
